From ChEMBL document CHEMBL4011621, “A Novel Series of Highly Potent Small Molecule Inhibitors of Rhinovirus Replication” (J Med Chem, 2017) come the findings set out here.

Series [1] can be described thus: Cytotoxicity aganist human HeLa cells assessed as decrease in cell viability after 2 days by MTT assay. It is filed as cell-based. A general note: Tetrazolium assays rely on reduction of a dye to a coloured formazan, in cell work by metabolically active cells.
Series [2] can be described thus: Cytotoxicity against human H1HeLa cells assessed as decrease in cell viability after 3 days by MTT assay. It is filed as cell-based, H1-HeLa.
Series [3] in a line: Selectivity index, ratio of CC50 for human H1HeLa cells to EC50 for Human rhinovirus B14 infected in human H1HeLa cells. It is filed as toxicity, cell-based. The following applies: read-out: Ratio CC50/EC50. In a few lines:
(§1)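 H1HeLa cells plated 2 d ahead; virus plus compound (equal volumes) incubated 33 °C, 3 d, CO2. MTT 1 h at 37 °C, A540/A690. Survival scaled between uninfected untreated (100%) and virus-only (0%) wells to give EC50. CC50 = 50% cell death by MTT in H1HeLa. SI = CC50/EC50; at least three independent experiments.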

A short description of series [4]: Selectivity index, ratio of CC50 for human H1HeLa cells to EC50 for Human rhinovirus A71 infected in human H1HeLa cells. It is filed as toxicity, cell-based. To be noted: read-out: Ratio CC50/EC50. In a few lines:
as §1

The next series deals with Poliovirus 3. The series is described as follows: Antiviral activity against Human poliovirus 3 infected in human HeLa cells assessed as protection against virus induced cytopathic effect after 2 days by MTT assay. It is filed as functional, cell-based. The following applies: Enterovirus C, 48 h. The method in brief: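 HeLa cells; MTT-based CPE reduction. Virus and compound added in equal volumes, incubated 37 °C for 2 d in CO2. Supernatant removed, MTT 1 h at 37 °C, formazan dissolved, absorbance 540 nm (690 nm reference). Uninfected untreated wells = 100% survival, virus-only = 0%. EC50 = 50% inhibition; means ± SD, three experiments.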
In general terms: Cytopathic effects are the visible damage that an infection or toxin causes in cultured cells.

Another series relates to rhinovirus A21. In words: Antiviral activity against Human rhinovirus A21 infected in human H1HeLa cells assessed as protection against virus induced cytopathic effect after 3 days by MTT assay. The class given is functional, cell-based. To be noted: Rhinovirus A, H1-HeLa, 72 h. The method in brief: (§2)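 CPE-reduction assay in H1HeLa cells plated 2 d before. Equal volumes of virus and compound were added and held at 33 °C for 3 d under CO2. Supernatant was removed, then MTT was added for 1 h at 37 °C. Formazan was dissolved and read at 540 nm against a 690 nm reference. Survival was scaled between uninfected untreated wells (100%) and virus-only wells (0%); mean ± SD, three experiments.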

The nature of series [5]: Antiviral activity against Human rhinovirus A71 infected in human H1HeLa cells assessed as protection against virus induced cytopathic effect after 3 days by MTT assay. It is filed as functional, cell-based. The following applies: Rhinovirus A, H1-HeLa, 72 h. In a few lines: as §2
Series [6] in a line: Selectivity index, ratio of CC50 for human H1HeLa cells to EC50 for Human rhinovirus A21 infected in human H1HeLa cells. It is filed as toxicity, cell-based. To be noted: read-out: Ratio CC50/EC50. In a few lines: as §1
A further series has as its system rhinovirus B14. In words: Antiviral activity against Human rhinovirus B14 infected in human H1HeLa cells assessed as protection against virus induced cytopathic effect after 3 days by MTT assay. It is filed as functional, cell-based. To be noted: Rhinovirus B, H1-HeLa, 72 h.
A short description of series [7]: Selectivity index, ratio of CC50 for human HeLa cells to EC50 for human poliovirus 3 infected in human HeLa cells. It is filed as toxicity, cell-based. To be noted: read-out: Ratio CC50/EC50. The method in brief:
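SI = CC50/EC50 in HeLa cells. CC50 = 50% cell death by MTT. EC50 = 50% inhibition of PV3 CPE by MTT after 2 d at 37 °C, survival scaled to uninfected (100%) and virus-only (0%) wells. At least three independent experiments.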

For orientation: CC50 means the concentration that lowers cell viability or growth by half. For orientation: EC50 means the concentration needed to bring the measured effect to its halfway point. On to `CNC(=O)c1cc(Oc2ccc3ccc(C(=O)OC(C)C)cc3c2)ccn1`, for which the CC50 at 48 h in series [1] came out at 8700 nM. Further, the CC50 at 72 h in series [2] was 13800 nM. The selectivity ratio in series [3] was 7.7; in series [4], 730; in [6], 29; in series [7] it was 870. The EC50 with Poliovirus 3 amounted to 10 nM; in the series with rhinovirus A21, 480 nM; in [5], 19 nM; with rhinovirus B14, 1800 nM.
In the case of `CNC(=O)c1cc(Oc2ccc3c(C)c(C(=O)OC)sc3c2)ccn1`, in [1], the CC50 at 48 h turned out to be 15700 nM. In addition, the CC50 at 72 h in [2] is 10800 nM. The selectivity ratio was 5.4 in series [3], 6.8 in series [4], 43 in series [6] and 180 in series [7]. Further, the EC50 with Poliovirus 3 was 87 nM; with rhinovirus A21, 250 nM; in series [5], 1600 nM; in the series with rhinovirus B14 it was 2000 nM.
With `CNC(=O)c1cc(Oc2ccc3c(C)c(C(=O)OC(C)C)n(C)c3c2)ccn1`, the CC50 at 48 h in series [1] is 8500 nM. Moreover, in series [2], the CC50 at 72 h is 11200 nM. The selectivity ratio in series [3] amounted to 5.9; in [4], 190; in [6], 86; in series [7] it was 120. Further, the EC50 is 71 nM with Poliovirus 3, 130 nM with rhinovirus A21, 60 nM in [5] and 1900 nM in the series with rhinovirus B14.
Take `CNC(=O)c1cc(Oc2ccc3cc(C(=O)OC(C)C)n(C)c3c2)ccn1`: the CC50 at 48 h in [1] stood at 46100 nM. Besides, the CC50 at 72 h in series [2] was determined as 10300 nM. Also, the selectivity ratio in series [3] came to 13; in series [4], 1500; in [6] it was 160; in series [7], 5.1. The EC50 in the series with Poliovirus 3 amounted to 9100 nM; with rhinovirus A21, 64 nM; in series [5], 7.1 nM; in the series on rhinovirus B14, 820 nM.
Take `CCCOC(=O)c1sc2cc(Oc3ccnc(C(=O)NC)c3)ccc2c1C`: the CC50 at 48 h in series [1] stood at 57100 nM. Moreover, in series [2], the CC50 at 72 h was 37400 nM. Besides, the selectivity ratio in series [3] came out at 13; in series [4], 580; in series [6], 110; in series [7] it was 80. For the same compound, the EC50 with Poliovirus 3 came out at 710 nM; in the series with rhinovirus A21, 330 nM; in [5], 64 nM; in the series on rhinovirus B14 it was 2900 nM.
Consider `CCOC(=O)c1cc2ccc(Oc3ccnc(C(=O)NC)c3)c(Cl)c2s1`, for which the CC50 at 48 h in series [1] is greater than 100000 nM. Also, the CC50 at 72 h in series [2] was greater than 100000 nM. Besides, the selectivity ratio in series [3] was greater than 8.1; in [4] it was greater than 500; in series [6] it was greater than 13; in [7] it was greater than 1.7. Moreover, the EC50 came to 58700 nM in the series on Poliovirus 3, 7700 nM with rhinovirus A21, 200 nM in [5] and 12400 nM with rhinovirus B14.
With `CCOC(=O)c1cc2ccc(Oc3ccnc(C(=O)NC)c3)cc2s1`, the CC50 at 48 h in [1] was greater than 100000 nM. In addition, in series [2], the CC50 at 72 h was greater than 100000 nM. The selectivity ratio in series [3] was greater than 1.7; in series [4] it was greater than 5300; in series [6] it was greater than 77; in series [7] it was greater than 1.6. The EC50 with Poliovirus 3 was 64300 nM; in the series on rhinovirus A21 it was 1200 to 1300 nM; in series [5], 19 nM; in the series with rhinovirus B14 it was 24600 to 58400 nM.
`CCOC(=O)c1sc2cc(Oc3ccnc(C(=O)NC)c3)ccc2c1C#N`: the CC50 at 48 h in [1] is greater than 100000 nM. In series [2], the CC50 at 72 h was greater than 100000 nM. For the same compound, the selectivity ratio in series [3] is greater than 1.2; in series [4], greater than 190; in series [6] it was greater than 4.8; in [7] it was greater than 1.8. In addition, the EC50 with Poliovirus 3 is 55400 nM; in the series on rhinovirus A21, 20700 nM; in series [5] it was 540 nM; with rhinovirus B14, 82500 nM.
